Here are results for 13 compounds from ChEMBL document CHEMBL4004827, “Exploration of DAPI analogues: Synthesis, antitrypanosomal activity, DNA binding and fluorescence properties” (Eur J Med Chem, 2017).

Usually ΔTm stands for the shift of the melting midpoint relative to a reference. The term pIC50 denotes −log10 of the IC50, conventionally taken in molar units. High values mean a small IC50, low ones a large IC50.

A short description of data set [1]: Binding affinity to poly(dA-dT)n DNA (unknown origin) assessed as change in melting temperature at 0.3 molar ratio of compound:DNA by spectrophotometric analysis. A digest of the protocol:
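Thermal melting with poly(dA-dT) in CAC 10 buffer (10 mM cacodylic acid, 1 mM EDTA, 100 mM NaCl, pH 7.0), 1 cm quartz cuvettes, heated at 0.5 °C/min. DNA concentration set by absorbance at 260 nm; 0.3 mol compound per mol DNA, DNA alone as control. Tm taken from peak of first-derivative (dA/dT) curve; ΔTm = Tm complex − Tm free DNA.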

The subject of a further data set is L6. Kind of data set: Cytotoxicity against rat L6 cells. The class given is cell-based.
Data set [2] has as its system Trypanosoma brucei rhodesiense. As to the kind of experiment: Antitrypanosomal activity against Trypanosoma brucei rhodesiense STIB900 bloodstream forms after 70 hrs by Alamar blue assay. The class given is functional. As to conditions: STIB900, 70 h. The procedure, abridged:
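In vitro viability assay on T. b. rhodesiense strain STIB900; values are the average of duplicate determinations.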

Data set [3] is described as follows: Selectivity index, ratio of IC50 for rat L6 cells to IC50 for Trypanosoma brucei rhodesiense STIB900 bloodstream forms. The format is toxicity. As to conditions: read-out: Ratio IC50. The procedure, abridged: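 Selectivity index calculated as IC50 in L6 cells divided by IC50 against T. b. rhodesiense STIB900.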
The subject of data set [4] is Trypanosoma brucei rhodesiense. As to the kind of experiment: Antitrypanosomal activity against Trypanosoma brucei rhodesiense STIB900 infected in NMRI mouse assessed as aparasitemic mouse at 5 mg/kg, ip for 4 consecutive days starting from day 3 post infection measured up to day 60 post infection relative to control. The class given is functional. The procedure, abridged: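 STIB900 acute-stage mouse model of T. b. rhodesiense infection; compound given intraperitoneally at 5 mg/kg daily for four consecutive days (4 × 5 mg/kg), 4 infected mice per group; cure rate reported as mice cured out of 4.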

Data set [5] deals with Trypanosoma brucei rhodesiense. As to the kind of experiment: Potency index, ratio of DAPI IC50 to compound IC50 for Trypanosoma brucei rhodesiense STIB900 bloodstream forms. The class given is functional.
A short description of data set [6]: Binding affinity to poly(dA-dT)n DNA minor groove (unknown origin) assessed as positive induced CD signal at 1:20 to 5:20 molar ratio of compound:DNA by CD spectroscopic analysis. A digest of the protocol:
(§1)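 CD spectra recorded at 25 °C in MES 10 buffer (10 mM MES, 100 mM NaCl, 1 mM EDTA) over a series of compound-to-DNA ratios.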

Data set [7] can be described thus: Binding affinity to poly(dA-dT)n DNA minor groove (unknown origin) assessed as positive induced CD signal at 1:20 to 8:20 molar ratio of compound:DNA by CD spectroscopic analysis. A digest of the protocol: as §1
For another data set, the system named is Mus musculus. As to the kind of experiment: Toxicity in NMRI mouse infected with Trypanosoma brucei rhodesiense STIB900 assessed as death at 5 mg/kg, ip for 4 consecutive days starting from day 3 post infection. As to conditions: in vivo. The format is organism-based. A digest of the protocol: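 Acute-stage STIB900 mouse model, four infected mice per compound, given 5 mg/kg intraperitoneally once daily on four consecutive days (4 × 5 mg/kg). Deaths among treated mice were counted out of 4, alongside cure of survivors. Other protocol details follow an earlier report.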

pIC50: −log10 of the molar value. Activity calls are given as the source filed them. No cut-off for these calls is given here. Bounds are passed on as bounds.

In the case of `N=C(N)c1ccc(-c2cc3cc(C(=N)N)ccc3[nH]2)nc1`, the ΔTm in [1] was above 26 °C. The pIC50 in the data set with L6 was 4.67; in data set [2] it was 8.40. Moreover, the selectivity ratio in data set [3] amounted to 5320. In data set [4], the Activity was 100%. Further, the “Ratio IC50” value in data set [5] is on record as 2 - 6.
For the compound `N=C(N)c1ccc2cc(-c3ccc(C(=N)N)s3)[nH]c2c1`, the ΔTm in data set [1] was 10 °C. The pIC50 in the data set with L6 is 5.35; in data set [2], 7.96. Moreover, in data set [3], the selectivity ratio was determined as 409. The “Ratio IC50” value in data set [5] is 2 - 6.
For the compound `N=C(N)c1ccc2cc(-c3ccc(C(=N)N)nc3)[nH]c2c1`, the ΔTm in data set [1] came out at 15.3 °C. The figures for the pIC50 (with L6; in data set [2]) were 5.70 and 8.52, respectively. In addition, the selectivity ratio in data set [3] came to 667. Moreover, in data set [4], the Activity is 25%. The “Ratio IC50” value in [5] is 2 - 6.
As to `N=C(N)c1ccc(-c2cc3ccc(C(=N)N)cc3[nH]2)cc1` [DAPI], the ΔTm in data set [1] was above 27 °C. Also, the outcome in data set [6] was Active. In addition, the selectivity ratio in data set [3] was determined as 48.
For `N=C(N)c1ccc2[nH]c(-c3ccc(C(=N)N)nc3)cc2c1`, in [1], the ΔTm worked out at 12.1 °C. Further, the values for the pIC50 (in the data set with L6; in data set [2]) were 5.74 and 8.30, respectively. The selectivity ratio in [3] was 394. Moreover, the Activity in data set [4] is on record as 25%. For the same compound, in [5], the “Ratio IC50” value is listed as 2 - 6.
With `N=C(N)c1ccc(-c2cc3ccc(C(=N)N)cc3[nH]2)nc1`, in [1], the ΔTm came out at 22.1 °C. Besides, the result in data set [7] was Active. Further, the pIC50 in the data set with L6 is 5.49; in data set [2] it was 7.62. In data set [3], the selectivity ratio came out at 133. The Activity in [4] is on record as 100%.
On to `COc1cc(C(=N)N)ccc1-c1cc2ccc(C(=N)N)cc2[nH]1`, for which the ΔTm in data set [1] is above 26 °C. Further, the result in data set [6] was Active. For the same compound, the pIC50 with L6 was 4.53; in data set [2] it was 8.22. Moreover, in [3], the selectivity ratio amounted to 4880. In addition, the Activity in data set [4] is 100%. Besides, the “Ratio IC50” value in [5] is reported as 2 - 6.
On to `Cc1cc(-c2cc3cc(C(=N)N)ccc3[nH]2)ccc1C(=N)N`, for which the ΔTm in [1] was determined as 15.3 °C. For the same compound, the pIC50 in the data set with L6 is 4.63; in data set [2] it was 8.52. Also, in data set [3], the selectivity ratio came to 7830. The Activity in data set [4] turned out to be 75%. Moreover, the “Ratio IC50” value in [5] is reported as 2 - 6.
With `Cc1cc(-c2cc3ccc(C(=N)N)cc3[nH]2)ccc1C(=N)N`, the ΔTm in [1] is above 26 °C. In addition, the pIC50 was 4.80 with L6 and 8.30 in data set [2]. For the same compound, in data set [3], the selectivity ratio turned out to be 3140. Moreover, in data set [4], the Activity turned out to be 75%. The “Ratio IC50” value in [5] is recorded as 2 - 6.
As for `COc1ccc(-c2cc3ccc(C(=N)N)cc3[nH]2)cc1`, the ΔTm in data set [1] came to 12.6 °C. The pIC50 in the data set on L6 is 4.54; in data set [2], 5.31. The selectivity ratio in data set [3] is 6.
Turning to `N=C(N)c1ccc2cc(-c3ccc(C(=N)N)o3)[nH]c2c1`, the ΔTm in data set [1] is 11 °C. For the same compound, the pIC50 is 5.14 in the data set on L6 and 8.05 in [2]. The selectivity ratio in data set [3] came to 800. Besides, the result in [4] was inactive. Besides, in the data set on Mus musculus, the Activity entry is reported as “Toxic”. Also, the “Ratio IC50” value in data set [5] was 2 - 6.
For `N=C(N)c1ccc(-c2cc3cc(C(=N)N)ccc3[nH]2)cc1`, the ΔTm in data set [1] was found to be 19.2 °C.
Turning to `N=C(N)c1ccc2[nH]c(-c3ccc(C(=N)N)o3)cc2c1`, the ΔTm in [1] stood at 21.4 °C. For the same compound, the result in [6] was Active. Besides, the pIC50 is 5.57 in the data set with L6 and 8.52 in [2]. The selectivity ratio in data set [3] is 900. Moreover, the Activity in data set [4] is recorded as 100%. In addition, the “Ratio IC50” value in data set [5] was 2 - 6.
